The structures appear in SMILES notation. ≈ marks a conversion by molar mass, not a printed value.

Format in all cases: functional
For experiment [1], the system named is Candida parapsilosis. In words: Antifungal activity against Candida parapsilosis 22019. The following applies: Lodderomyces parapsilosis. Summed up: (§1)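 MIC was determined in Sabouraud dextrose medium.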
Experiment [2] relates to Candida albicans. In words: Antifungal activity against Candida albicans MY2323 expressing single copy of YSH1 gene. The gist of the method:
(§2)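 Wild-type C. albicans was tested alongside two heterozygote strains, each carrying a single copy of CLP1 or YSH1, to compare mechanism of action. The read-out was MIC.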

In experiment [3] the test system is Candida albicans. In words: Antifungal activity against Candida albicans MY2323 expressing single copy of CLP1 gene. The gist of the method: as §2
The subject of experiment [4] is Nakaseomyces glabratus. In words: Antifungal activity against Candida glabrata ATCC 90030. Summed up: as §1
The test system of experiment [5] is Pichia kudriavzevii. In words: Antifungal activity against Candida krusei ATCC 6258. The gist of the method: as §1
The test system of experiment [6] is Candida tropicalis. In words: Antifungal activity against Candida Candida tropicalis ATCC 750. Summed up: as §1
Experiment [7] relates to Candida albicans. Kind of experiment: Antifungal activity against Candida albicans MY2323. The gist of the method:
as §2

In experiment [8] the test system is Clavispora lusitaniae. In words: Antifungal activity against Candida lusitaniae ATCC 34449. Summed up:
as §1

What is called MIC is the lowest concentration found to suppress growth. A low value points to greater potency. With `COC(=O)[C@]12Oc3cc4c(c(OC)c3C(=O)C1=C(O)CC[C@@H]2O)-c1cccc2c(=O)on(c12)C4` [PARNAFUNGIN A], the MIC in experiment [1] was greater than 10 µg/mL; in experiment [2] it was 0.03 µg/mL (≈ 0.0645 µM); in experiment [3], 0.03 µg/mL (≈ 0.0645 µM); in experiment [4], greater than 10 µg/mL; in experiment [5], 0.08 µg/mL (≈ 0.172 µM); in experiment [6], 2.5 µg/mL (≈ 5.37 µM). The MIC in experiment [7] is 2 µg/mL (≈ 4.3 µM); in experiment [8], 0.16 µg/mL (≈ 0.344 µM).

On to `COC(=O)[C@]12Oc3cc4c(c(OC)c3C(=O)C1=C(O)[C@@H]1O[C@@H]1[C@@H]2O)-c1cccc2c(=O)on(c12)C4` [PARNAFUNGIN D], for which the MIC in experiment [1] came out at 2.5 µg/mL (≈ 5.21 µM); in experiment [2], 0.004 µg/mL (≈ 0.00834 µM); in experiment [3], 0.004 µg/mL (≈ 0.00834 µM); in experiment [4] it was 5 µg/mL (≈ 10.4 µM); in experiment [5], 0.016 µg/mL (≈ 0.0334 µM); in experiment [6], 0.6 µg/mL (≈ 1.25 µM). Further, the MIC was 0.016 µg/mL (≈ 0.0334 µM) in experiment [7] and 0.16 µg/mL (≈ 0.334 µM) in experiment [8].
